Experimental findings from ChEMBL document CHEMBL4251685, “Microthecaline A, a Quinoline Serrulatane Alkaloid from the Roots of the Australian Desert Plant Eremophila microtheca” (J Nat Prod, 2018) are described below.

SMILES strings stand for the structures. Active and inactive are the calls of the source. No cut-off for these calls is given here.

In data set [1] the test system is Plasmodium falciparum. Briefly: Antimalarial activity against chloroquine-sensitive Plasmodium falciparum 3D7 after 72 hrs by DAPI staining based fluorescence assay. The class given is functional, organism-based. The following applies: 3D7, 72 h.
Data set [2] can be described thus: Selectivity index, ratio of IC50 for HEK293 cells to IC50 for chloroquine-resistant Plasmodium falciparum Dd2. The class given is toxicity. Particulars: human; read-out: Ratio IC50.
The test system of data set [3] is Plasmodium falciparum. Briefly: Antimalarial activity against chloroquine-resistant Plasmodium falciparum Dd2 after 72 hrs by DAPI staining based fluorescence assay. The class given is functional, organism-based. The following applies: Dd2, 72 h.
Data set [4] is described as follows: Cytotoxicity against HEK293 cells assessed as inhibition of cell growth at 80 uM after 72 hrs by alamar blue assay relative to control. The class given is cell-based. Particulars: human, read-out: GI. Put shortly: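 HEK293 human embryonic kidney cells; the reported value is the average percent inhibition measured at 80 μM.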
(In general: The colour change of resazurin is a common sign of viable cells or microbes.)

The nature of data set [5]: Selectivity index, ratio of IC50 for HEK293 cells to IC50 for chloroquine-sensitive Plasmodium falciparum 3D7. The class given is toxicity. The following applies: human; read-out: Ratio IC50.
A further data set concerns HEK293. The experiment in a line: Cytotoxicity against HEK293 cells assessed as inhibition of cell growth at 10 uM after 72 hrs by alamar blue assay. The class given is cell-based. The following applies: human, hek293, 72 h.
For data set [6], the system named is Plasmodium falciparum. The experiment in a line: Antimalarial activity against chloroquine-resistant Plasmodium falciparum Dd2 at 10 uM after 72 hrs by DAPI staining based fluorescence assay. The class given is functional, organism-based.
Data set [7] concerns Plasmodium falciparum. Briefly: Antimalarial activity against chloroquine-sensitive Plasmodium falciparum 3D7 at 10 uM after 72 hrs by DAPI staining based fluorescence assay. The class given is functional, organism-based.

For the compound `CC(C)=CCCc1cnc2c(C)cc(O)c3c2c1CC[C@H]3C`, the half-inhibitory concentration (IC50) (in general, the midpoint of a concentration-inhibition curve) with Plasmodium falciparum [1] worked out at 7.7 µM; in the data set with Plasmodium falciparum [3], 17.2 µM. The results for the selectivity ratio in data set [2] and in data set [5] were 2.3 and 5.2, respectively. In addition, in data set [4], the inhibition at 72 h, 80 µM is 62%.
With `C[C@H]1[C@H](OC(=O)CCC(=O)O)O[C@@H]2O[C@@]3(C)CC[C@H]4[C@H](C)CC[C@@H]1[C@@]24OO3` [ARTESUNATE], the selectivity ratio in data set [2] turned out to be 10000; in data set [5] it was 11600. For the same compound, 0.001 µM corresponded to half-maximal inhibition in the data set with Plasmodium falciparum [3] (IC50).
Turning to `CCN(CC)CCCC(C)Nc1ccnc2cc(Cl)ccc12` (stereo not drawn) [CHLOROQUINE], the “growth inhibition (GI)” value in the data set on HEK293 is listed as “Not Active”.
In the case of `COc1ccc(C[C@H](N)C(=O)N[C@H]2[C@@H](O)[C@H](n3cnc4c(N(C)C)ncnc43)O[C@@H]2CO)cc1` [PUROMYCIN], the selectivity ratio worked out at 10.5 in data set [2] and 9 in data set [5].
Consider `COc1cc(C)c2ncc(CCC=C(C)C)c3c2c1[C@H](C)CC3`, for which the result in the data set with Plasmodium falciparum [6] and in the data set on Plasmodium falciparum [7] was inactive.
